Measured values as given in ChEMBL document CHEMBL6071131, “New substituted benzoxazine derivatives as potent inducers of membrane permeability and cell death” (Bioorg Med Chem, 2024).
Calls of active or inactive are those of the source. The rule behind the calls is not given here.

Biological target: Mitogen-activated protein kinase 14 (Homo sapiens) (UniProt Q16539)
Test: Inhibition of human P38-alpha assessed as residual activity at 50 uM relative to control
In short: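 Residual kinase activity determined with each compound at 5×10⁻⁶ and 5×10⁻⁵ M, in singlicate per kinase assay, expressed relative to uninhibited control.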

Sequence of Mitogen-activated protein kinase 14 (Homo sapiens) (Q16539 whole entry): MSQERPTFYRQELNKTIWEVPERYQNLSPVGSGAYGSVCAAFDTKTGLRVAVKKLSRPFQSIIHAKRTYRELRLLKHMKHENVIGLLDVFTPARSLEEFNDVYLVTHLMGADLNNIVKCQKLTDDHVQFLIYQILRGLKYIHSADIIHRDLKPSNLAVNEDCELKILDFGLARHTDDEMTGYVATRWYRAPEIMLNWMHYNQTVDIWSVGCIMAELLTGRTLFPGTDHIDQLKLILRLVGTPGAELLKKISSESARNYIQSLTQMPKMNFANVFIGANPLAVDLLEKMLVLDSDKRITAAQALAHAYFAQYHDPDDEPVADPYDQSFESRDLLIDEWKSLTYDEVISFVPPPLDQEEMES

| SMILES | Activity [%] |
| --- | --- |
| Cc1ccc(S(=O)(=O)N2CC(CCn3cnc4c(Cl)nc(Cl)nc43)Oc3cc(Cl)ccc32)cc1 (configuration not stated) | 77 |

Test system: HCT-116
Test: Induction of morphological changes in human HCT-116 cells assessed as multiple cellular remnants formation incubated for 24 hrs by SEM analysis
Type: functional, cell-based

| SMILES | Activity |
| --- | --- |
| Cc1ccc(S(=O)(=O)N2CC(CCn3cnc4c(Cl)nc(Cl)nc43)Oc3cc(Cl)ccc32)cc1 (configuration not stated) | Active |

Test system: HCT-116
Test: Induction of morphological changes in human HCT-116 cells assessed as formation of vesicular bodies incubated for 24 hrs by SEM analysis
Type: functional, cell-based

| SMILES | Activity |
| --- | --- |
| Cc1ccc(S(=O)(=O)N2CC(CCn3cnc4c(Cl)nc(Cl)nc43)Oc3cc(Cl)ccc32)cc1 (configuration not stated) | Active |

Test system: HCT-116
Test: Induction of morphological changes in human HCT-116 cells assessed as formation of membrane blebbing incubated for 24 hrs by SEM analysis
Type: functional, cell-based

| SMILES | Activity |
| --- | --- |
| Cc1ccc(S(=O)(=O)N2CC(CCn3cnc4c(Cl)nc(Cl)nc43)Oc3cc(Cl)ccc32)cc1 (configuration not stated) | Active |

Test system: HCT-116
Test: Induction of morphological changes in human HCT-116 cells assessed as flattening of cellular structure incubated for 24 hrs by SEM analysis
Type: functional, cell-based

| SMILES | Activity |
| --- | --- |
| Cc1ccc(S(=O)(=O)N2CC(CCn3cnc4c(Cl)nc(Cl)nc43)Oc3cc(Cl)ccc32)cc1 (configuration not stated) | Active |

Test system: HCT-116
Test: Induction of morphological changes in human HCT-116 cells assessed as pore formation in cell membrane incubated for 24 hrs by SEM analysis
Type: functional, cell-based

| SMILES | Activity |
| --- | --- |
| Cc1ccc(S(=O)(=O)N2CC(CCn3cnc4c(Cl)nc(Cl)nc43)Oc3cc(Cl)ccc32)cc1 (configuration not stated) | Active |

Test system: MCF7
Test: Induction of morphological changes in human MCF7 cells assessed as formation of membrane blebbing incubated for 24 hrs by SEM analysis
Type: functional, cell-based

| SMILES | Activity |
| --- | --- |
| Cc1ccc(S(=O)(=O)N2CC(CCn3cnc4c(Cl)nc(Cl)nc43)Oc3cc(Cl)ccc32)cc1 (configuration not stated) | Active |

Test system: MCF7
Test: Induction of morphological changes in human MCF7 cells assessed as formation of round vesicular bodies incubated for 24 hrs by SEM analysis
Type: functional, cell-based

| SMILES | Activity |
| --- | --- |
| Cc1ccc(S(=O)(=O)N2CC(CCn3cnc4c(Cl)nc(Cl)nc43)Oc3cc(Cl)ccc32)cc1 (configuration not stated) | Active |

Test system: HCT-116
Test: Induction of apoptosis in human HCT-116 cells assessed as late apoptotic cells at 50 uM incubated for 12 hrs by Annexin V-FITC/PI staining based flow cytometry (reference value: 2.8 +/- 0.38 %)
Type: functional

| SMILES | Activity [%] |
| --- | --- |
| Cc1ccc(S(=O)(=O)N2CC(CCn3cnc4c(Cl)nc(Cl)nc43)Oc3cc(Cl)ccc32)cc1 (configuration not stated) | 49.5 |

Test system: HCT-116
Test: Induction of apoptosis in human HCT-116 cells assessed as necrotic cells at 50 uM incubated for 12 hrs by Annexin V-FITC/PI staining based flow cytometry (reference value: 3.5 +/- 0.66 %)
Type: functional

| SMILES | Activity [%] |
| --- | --- |
| Cc1ccc(S(=O)(=O)N2CC(CCn3cnc4c(Cl)nc(Cl)nc43)Oc3cc(Cl)ccc32)cc1 (configuration not stated) | 28.4 |

Test system: MCF7
Test: Induction of apoptosis in human MCF7 cells assessed as late apoptotic cells at 50 uM incubated for 12 hrs by Annexin V-FITC/PI staining based flow cytometry (reference value: 0.26 +/- 0.09 %)
Type: functional

| SMILES | Activity [%] |
| --- | --- |
| Cc1ccc(S(=O)(=O)N2CC(CCn3cnc4c(Cl)nc(Cl)nc43)Oc3cc(Cl)ccc32)cc1 (configuration not stated) | 87.3 |

Test system: MCF7
Test: Induction of apoptosis in human MCF7 cells assessed as early apoptotic cells at 50 uM incubated for 12 hrs by Annexin V-FITC/PI staining based flow cytometry (reference value: 0.33 +/- 0.12 %)
Type: functional

| SMILES | Activity [%] |
| --- | --- |
| Cc1ccc(S(=O)(=O)N2CC(CCn3cnc4c(Cl)nc(Cl)nc43)Oc3cc(Cl)ccc32)cc1 (configuration not stated) | 7.9 |

Test system: MCF7
Test: Induction of apoptosis in human MCF7 cells assessed as necrotic cells at 50 uM incubated for 12 hrs by Annexin V-FITC/PI staining based flow cytometry (reference value: 0.56 +/- 0.04 %)
Type: functional

| SMILES | Activity [%] |
| --- | --- |
| Cc1ccc(S(=O)(=O)N2CC(CCn3cnc4c(Cl)nc(Cl)nc43)Oc3cc(Cl)ccc32)cc1 (configuration not stated) | 0.83 |

Test system: HCT-116
Test: Induction of cell cycle arrest in human HCT-116 cells assessed as accumulation of cells at G2/M phase at 50 uM incubated for 12 hrs by PI staining based flow cytometry (reference value: 8.3 +/- 0.74 %)
Type: functional

| SMILES | Activity [%] |
| --- | --- |
| Cc1ccc(S(=O)(=O)N2CC(CCn3cnc4c(Cl)nc(Cl)nc43)Oc3cc(Cl)ccc32)cc1 (configuration not stated) | 6.67 |

Test system: HCT-116
Test: Induction of cell cycle arrest in human HCT-116 cells assessed as accumulation of cells at S phase at 50 uM incubated for 12 hrs by PI staining based flow cytometry (reference value: 18.7 +/- 0.5 %)
Type: functional

| SMILES | Activity [%] |
| --- | --- |
| Cc1ccc(S(=O)(=O)N2CC(CCn3cnc4c(Cl)nc(Cl)nc43)Oc3cc(Cl)ccc32)cc1 (configuration not stated) | 49.2 |

Test system: MCF7
Test: Cytotoxicity against human MCF7 cells at 50 uM incubated for 12 hrs by PI staining based flow cytometry relative to control
Type: functional

| SMILES | Activity [%] |
| --- | --- |
| Cc1ccc(S(=O)(=O)N2CC(CCn3cnc4c(Cl)nc(Cl)nc43)Oc3cc(Cl)ccc32)cc1 (configuration not stated) | 100 |

Test system: MCF7
Test: Induction of morphological changes in human MCF7 cells assessed as formation of large pores in cell membrane incubated for 12 hrs by SEM analysis

| SMILES | Activity |
| --- | --- |
| Cc1ccc(S(=O)(=O)N2CC(CCn3cnc4c(Cl)nc(Cl)nc43)Oc3cc(Cl)ccc32)cc1 (configuration not stated) | Active |
